According to ChEMBL document CHEMBL4152269, “New N-phenylpyrrolamide DNA gyrase B inhibitors: Optimization of efficacy and antibacterial activity” (Eur J Med Chem, 2018):
≈ marks a conversion by molar mass, not a printed value.

Columns and labels:
Escherichia coli [1] = test: Inhibition of Escherichia coli C-terminal His6-tagged topoisomerase-4 expressed in Escherichia coli BL21(DE3) assessed as residual activity at 1 uM preincubated for 10 mins followed by ATP addition measured after 30 mins by purine nucleoside phosphorylase enzyme coupled spectrophotometric method relative to control
Enterococcus faecalis [2] = test: Growth inhibition of Enterococcus faecalis ATCC 29212 at 50 uM after 24 hrs by broth microdilution method relative to control; assay type: functional; conditions: ATCC 29212, 24 h, read-out: GI
Escherichia coli [3] = test: Growth inhibition of lpxC deficient Escherichia coli JD17464 at 50 uM after 24 hrs by broth microdilution method relative to control; assay type: functional; conditions: JD17464, 24 h, read-out: GI
Escherichia coli [4] = test: Growth inhibition of tolC deficient Escherichia coli JW5503 at 50 uM after 24 hrs by broth microdilution method relative to control; assay type: functional; conditions: JW5503, 24 h, read-out: GI
Staphylococcus aureus [5] = test: Inhibition of Staphylococcus aureus topoisomerase-4 assessed as residual activity at 1 uM preincubated for 10 mins followed by ATP addition measured after 30 mins by purine nucleoside phosphorylase enzyme coupled spectrophotometric method relative to control
Staphylococcus aureus [6] = test: Growth inhibition of Staphylococcus aureus ATCC 25923 at 50 uM after 24 hrs by broth microdilution method relative to control; assay type: functional; conditions: ATCC 25923, 24 h, read-out: GI
Escherichia coli [7] = test: Growth inhibition of Escherichia coli ATCC 25922 at 50 uM after 24 hrs by broth microdilution method relative to control; assay type: functional; conditions: ATCC 25922, 24 h, read-out: GI
[8] = target: DNA gyrase subunit B (Staphylococcus aureus) (UniProt P0A0K8); test: Inhibition of Staphylococcus aureus DNA gyrase B assessed as residual activity at 1 uM preincubated for 10 mins followed by ATP addition measured after 30 mins by purine nucleoside phosphorylase enzyme coupled spectrophotometric method relative to control
DNA gyrase subunit B (Staphylococcus aureus), sequence (P0A0K8 2-644 limits assumed): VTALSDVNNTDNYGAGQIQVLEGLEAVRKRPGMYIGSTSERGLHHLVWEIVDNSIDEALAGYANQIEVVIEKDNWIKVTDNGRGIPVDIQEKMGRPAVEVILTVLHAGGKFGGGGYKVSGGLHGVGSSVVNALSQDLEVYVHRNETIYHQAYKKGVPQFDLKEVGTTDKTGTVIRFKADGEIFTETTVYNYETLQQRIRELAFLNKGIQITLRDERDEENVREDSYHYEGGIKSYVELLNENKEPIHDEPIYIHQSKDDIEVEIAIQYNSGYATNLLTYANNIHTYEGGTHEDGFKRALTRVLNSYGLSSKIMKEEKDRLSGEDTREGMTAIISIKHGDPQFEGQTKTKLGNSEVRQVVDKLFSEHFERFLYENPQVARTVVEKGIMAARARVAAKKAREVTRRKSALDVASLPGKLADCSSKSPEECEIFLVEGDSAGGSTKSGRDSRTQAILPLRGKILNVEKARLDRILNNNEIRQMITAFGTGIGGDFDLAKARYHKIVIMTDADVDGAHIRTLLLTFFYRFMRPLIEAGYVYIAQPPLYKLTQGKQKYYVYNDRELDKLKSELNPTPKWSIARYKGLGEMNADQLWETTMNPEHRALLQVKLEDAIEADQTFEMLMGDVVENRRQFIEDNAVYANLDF

Pseudomonas aeruginosa = test: Growth inhibition of Pseudomonas aeruginosa ATCC 27853 at 50 uM after 24 hrs by broth microdilution method relative to control; assay type: functional; conditions: ATCC 27853, 24 h, read-out: GI
DNA gyrase subunit B [9] = target: DNA gyrase subunit B (Escherichia coli, UniProt P0AES6); test: Inhibition of Escherichia coli DNA gyrase by supercoiling assay
Enterococcus faecalis [10] = test: Antibacterial activity against Enterococcus faecalis ATCC 29212 after 18 hrs by broth microdilution method; assay type: functional; conditions: ATCC 29212, 18 h
Escherichia coli [11] = test: Antibacterial activity against tolC deficient Escherichia coli JW5503 after 18 hrs by broth microdilution method; assay type: functional; conditions: JW5503, 18 h
Staphylococcus aureus [12] = test: Antibacterial activity against Staphylococcus aureus ATCC 25923 after 18 hrs by broth microdilution method; assay type: functional; conditions: ATCC 25923, 18 h
[13] = Inhibition of Staphylococcus aureus topoisomerase-4 assessed as residual activity preincubated for 10 mins followed by ATP addition measured after 30 mins by purine nucleoside phosphorylase enzyme coupled spectrophotometric method
DNA gyrase subunit B [14] = target: DNA gyrase subunit B (Staphylococcus aureus, UniProt P0A0K8); test: Inhibition of Staphylococcus aureus DNA gyrase B preincubated for 10 mins followed by ATP addition measured after 30 mins by purine nucleoside phosphorylase enzyme coupled spectrophotometric method
DNA gyrase subunit B (Staphylococcus aureus, UniProt P0A0K8), sequence (P0A0K8 whole entry): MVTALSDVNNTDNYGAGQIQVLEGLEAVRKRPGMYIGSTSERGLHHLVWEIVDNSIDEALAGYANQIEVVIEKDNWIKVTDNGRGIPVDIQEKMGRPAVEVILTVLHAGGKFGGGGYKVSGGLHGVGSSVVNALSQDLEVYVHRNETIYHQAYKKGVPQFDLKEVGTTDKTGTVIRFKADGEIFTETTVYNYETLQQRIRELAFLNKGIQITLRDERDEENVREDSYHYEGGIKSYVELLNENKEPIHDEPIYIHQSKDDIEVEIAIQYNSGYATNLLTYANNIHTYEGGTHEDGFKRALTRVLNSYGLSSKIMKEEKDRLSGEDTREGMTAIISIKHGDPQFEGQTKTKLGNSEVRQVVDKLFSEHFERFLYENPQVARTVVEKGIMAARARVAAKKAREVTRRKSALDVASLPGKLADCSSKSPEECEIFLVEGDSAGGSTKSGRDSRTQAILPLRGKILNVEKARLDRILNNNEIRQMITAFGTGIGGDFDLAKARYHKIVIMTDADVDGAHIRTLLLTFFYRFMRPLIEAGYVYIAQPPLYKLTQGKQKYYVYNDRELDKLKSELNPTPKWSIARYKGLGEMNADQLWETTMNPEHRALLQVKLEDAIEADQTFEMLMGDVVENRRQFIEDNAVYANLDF

HUVEC = test: Cytotoxicity against HUVEC assessed as reduction in cell proliferation after 72 hrs by MTS assay; assay type: cell-based; conditions: Homo sapiens
In short: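 MTS assay in HUVEC grown in Eagle's MEM with 2 mM L-glutamine, penicillin/streptomycin and 10% FBS, at 37 °C under 5% CO2. Cells seeded at 2000 per well, attached for 24 h, then exposed to six compound concentrations (0.5% DMSO final) for 72 h. Reagent added for 3 h before reading A490. IC50 derived against DMSO-treated cells; triplicate wells, two repeats.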

| Compound | Activity (Escherichia coli [1]) | inhibition of growth at 50 µM (Enterococcus faecalis [2]) | inhibition of growth at 50 µM (Escherichia coli [3]) | inhibition of growth at 50 µM (Escherichia coli [4]) | Activity (Staphylococcus aureus [5]) | inhibition of growth at 50 µM (Staphylococcus aureus [6]) | inhibition of growth at 50 µM (Escherichia coli [7]) | Activity [8] | inhibition of growth at 50 µM (Pseudomonas aeruginosa) | IC50 (DNA gyrase subunit B [9]) | MIC90 (Enterococcus faecalis [10]) | MIC90 (Escherichia coli [11]) | MIC90 (Staphylococcus aureus [12]) | IC50 [13] | IC50 (DNA gyrase subunit B [14]) | IC50 (HUVEC) |
| --- | --- | --- | --- | --- | --- | --- | --- | --- | --- | --- | --- | --- | --- | --- | --- | --- |
| NCCOc1cc(C(=O)N[C@@H](Cc2ccccc2)C(=O)O)ccc1NC(=O)c1cc(Br)c(Br)[nH]1 | 96% | 34% | 9% | -6% | 98% | 20% | 5% | 89% | 21% | 370 nM | – | – | – | – | – | – |
| COC(=O)[C@H](C)NC(=O)c1ccc(NC(=O)c2[nH]c(C)c(Cl)c2Cl)c(OCCN)c1 | 89% | 100% | 47% | 100% | – | 82% | 67% | – | 35% | 34 nM | 25 µM (≈ 11.4 µg/mL) | 25 µM (≈ 11.4 µg/mL) | 50 µM (≈ 22.9 µg/mL) | 3.7 µM | 390 nM | – |
| COc1cc([C@@H]2c3cc4c(cc3[C@@H](O[C@@H]3O[C@@H]5CO[C@@H](C)O[C@H]5[C@H](O)[C@H]3O)[C@H]3COC(=O)[C@H]23)OCO4)cc(OC)c1O [ETOPOSIDE] | – | – | – | – | – | – | – | – | – | – | – | – | – | – | – | 5.21 µM |
| CC(C)Oc1cc(NC(=O)c2cc(Br)c(Br)[nH]2)ccc1C(=O)NCC(=O)O | – | 14% | – | – | 96% | 13% | 9% | 85% | -8% | 400 nM | – | – | – | – | – | – |
| O=C(O)CNC(=O)c1ccc(NC(=O)c2cc(Br)c(Br)[nH]2)cc1OCc1ccccc1 | 100% | 2% | – | – | – | 19% | 10% | 79% | -2% | 88 nM | – | – | – | 39 µM | – | – |
